# Assay results as given in PMC9361925 (RSC Advances, 2022).
# Read-outs that look alike come from different tables or passages of the source.
# Tests used:
# [1] = tested on: breast (MCF7, HTB-22™) cancer cell line; assay: MTT cytotoxicity assay, MCF7 cells; assay type: cell-based; settings: Homo sapiens, MCF7, 72 h, read-out: IC50 MCF7
# In short: (§1)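 Log-phase cells in DMEM with 7–10% FBS and penicillin/streptomycin (37 °C, 5% CO2) seeded at 3 × 10^4 cells per mL. Exposed 3 days to test compound in DMSO at 1.00, 0.25, 0.0625 and 0.0156 μg mL−1. MTT (5 mg mL−1 stock in 0.1 M PBS, pH 7.4) added for 4 h at 37 °C; formazan dissolved in DMSO, absorbance at 540 nm. Growth inhibition calculated relative to untreated controls.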
# [2] = tested on: human embryonic kidney (HEK-293, ATCC number CRL-1573) cell line; assay: MTT cytotoxicity assay, Hek-293 cells; assay type: cell-based; settings: HEK293, 72 h, read-out: IC50 Hek-293
# In short: as §1
# [3] = tested on: epidermoid carcinoma (KB, ATCC number CCL-17); assay: MTT cytotoxicity assay, KB cells; assay type: cell-based; settings: Homo sapiens, 72 h, read-out: IC50 KB
# In short: as §1
# [4] = tested on: lung (A549) cancer cell line; assay: MTT cytotoxicity assay, A549 cells; assay type: cell-based; settings: Homo sapiens, A549, 72 h, read-out: IC50 A549
# In short: as §1
# [5] = tested on: hepatocellular carcinoma (HepG2, ATCC number HB-8065); assay: MTT cytotoxicity assay, HepG2 cells; assay type: cell-based; settings: Homo sapiens, HepG2, 72 h, read-out: IC50 HepG2
# In short: as §1
# [6] = tested on: SK-Lu-1 cells; assay: Cell nucleus staining with Hoechst 33342; assay type: cell-based, human; settings: 0.08 μM, 0.16 μM, and 0.32 μM, 24 h
# [7] = tested on: breast (MCF7, HTB-22™) cancer cell line; settings: read-out: IC50 MCF7; MCF7 cells; cited from earlier work
# [8] = tested on: SK-Lu-1 cells; settings: read-out: IC50 SK-Lu-1; cited from earlier work
# [9] = tested on: SK-Lu-1 cells; assay: Annexin V FITC and PI flow cytometry assay for apoptosis; assay type: cell-based, human; settings: 24 h; for % Necrotic cells: Annexin-V/PI (Q2-1); for % Late apoptosis cells: Annexin-V/PI (Q2-2); for % Early apoptosis cells: Annexin-V/PI (Q2-4); for % Total apoptosis cells: early + late
# In short: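 SK-LU-1 cells (3 × 10^5 per 25 cm2 flask; DMEM, 7–10% FBS, penicillin/streptomycin, 37 °C, 5% CO2) exposed 24 h to test compound. Controls: DMSO 0.5%, ellipticine 1.3 μM, vincristine 0.4 and 4 μM. Cells were harvested, washed in cold PBS and resuspended in annexin-binding buffer. They were stained with FITC-annexin V plus PI (100 μg mL−1 working solution) for 15 min at room temperature, then diluted and analysed by flow cytometry.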
# [10] = tested on: hepatocellular carcinoma (HepG2, ATCC number HB-8065); settings: read-out: IC50 HepG2; HepG2 cells; cited from earlier work
# [11] = tested on: epidermoid carcinoma (KB, ATCC number CCL-17); settings: read-out: IC50 KB; KB cells; cited from earlier work
# [12] = tested on: caspase-3/7 activation in human lung SK-LU-1 cancer cells; assay: Caspase-3/7 assay; assay type: cell-based; settings: SK-LU-1 cells, 0.08 μM, 0.16 μM, and 0.32 μM
# In short: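 SK-LU-1 cells (2 × 10^5 per well) incubated 5 h at 37 °C, 5% CO2, with test compound at 0.08, 0.16 or 0.32 μM. Controls: ellipticine 1.3 μM, vincristine 4 μM; solvent served as blank. Apo-ONE caspase-3/7 reagent was added, briefly shaken and left at room temperature for 1–18 h. Fluorescence was read at Ex 485/Em 530 nm. Activity = sample RFU minus blank RFU.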
# [13] = tested on: human embryonic kidney (HEK-293, ATCC number CRL-1573) cell line; settings: read-out: IC50 Hek-293; non-cancerous Hek-293 cells; cited from earlier work
# [14] = tested on: SK-Lu-1 cells; assay: Cell cycle analysis by flow cytometry; assay type: cell-based, human; settings: 24 h
# In short: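 Log-phase SK-LU-1 cells (3 × 10^5 per 25 cm2 flask) treated 24 h with test compound at 0.08, 0.16 or 0.32 μM. Controls: DMSO 0.05%, ellipticine 1.3 μM, vincristine 0.4 and 4 μM. Cells were PBS-washed and fixed in ice-cold 70% ethanol at −20 °C for 2 h. They were then treated with RNase A (1 mg mL−1, 37 °C, 15 min), stained with PI for 30 min and analysed by flow cytometry.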
compound,measurement,setting,value
"O=C1OCC2=C1C(c1cccnc1)C1=C(N2)C(=O)c2ccccc2C1=O (stereo not drawn) [5n, 11-(Pyridin-3-yl)-4,11-dihydrobenzo[g]furo[3,4-b]quinoline-1,5,10(3H)-trione]",IC50,[1],1960 ± 40 nM
same,IC50,[2],1810 ± 50 nM
same,IC50,[3],620 ± 10 nM
same,IC50,[4],610 ± 20 nM
same,IC50,[5],> 2500 nM
"O=C1OCC2=C1C(c1ccc(O)cc1)C1=C(N2)C(=O)c2ccccc2C1=O (stereo not drawn) [5i, 11-(4-Hydroxyphenyl)-4,11-dihydrobenzo[g]furo[3,4-b]quinoline-1,5,10(3H)-trione]",IC50,[1],2230 ± 60 nM
same,IC50,[2],6460 ± 150 nM
same,IC50,[3],> 2500 nM
same,IC50,[4],1590 ± 30 nM
same,IC50,[5],> 2500 nM
"COc1cccc(C2C3=C(COC3=O)NC3=C2C(=O)c2ccccc2C3=O)c1 (stereo not drawn) [5a, 11-(3-Methoxyphenyl)-4,11-dihydrobenzo[g]furo[3,4-b]quinoline-1,5,10(3H)-trione]",changes in cell morphology (Hoechst staining),[6],nucleus fragmentation and chromatin condensation
same,IC50,[7],> 2500 nM
same,IC50,[8],< 40 nM
same,% Necrotic cells,"[9]; SK-LU-1, 0.08 μM",0.59%
same,% Late apoptosis cells,"[9]; SK-LU-1, 0.08 μM",0.82%
same,% Early apoptosis cells,"[9]; SK-LU-1, 0.08 μM",1.30%
same,% Total apoptosis cells,"[9]; SK-LU-1, 0.08 μM",2.12%
same,% Necrotic cells,"[9]; SK-LU-1, 0.16 μM",2.64%
same,% Late apoptosis cells,"[9]; SK-LU-1, 0.16 μM",2.40%
same,% Early apoptosis cells,"[9]; SK-LU-1, 0.16 μM",7.23%
same,% Total apoptosis cells,"[9]; SK-LU-1, 0.16 μM",9.63%
same,% Necrotic cells,"[9]; SK-LU-1, 0.32 μM",4.68%
same,% Late apoptosis cells,"[9]; SK-LU-1, 0.32 μM",4.25%
same,% Early apoptosis cells,"[9]; SK-LU-1, 0.32 μM",11.59%
same,% Total apoptosis cells,"[9]; SK-LU-1, 0.32 μM",15.84%
same,IC50,[10],460 ± 10 nM
same,IC50,[11],1230 ± 10 nM
same,caspase-3/7 activity as compared to Ellipticine (1.3 μM),[12],4-5 fold
same,IC50,[13],9350 ± 440 nM
same,"Percentage of cell by phases, % G0/G1","[14]; SK-LU-1, 0.08 μM",47.91%
same,"Percentage of cell by phases, % G2/M","[14]; SK-LU-1, 0.08 μM",20.58%
same,"Percentage of cell by phases, % S","[14]; SK-LU-1, 0.08 μM",30.45%
same,"Percentage of cell by phases, % G0/G1","[14]; SK-LU-1, 0.16 μM",0.58%
same,"Percentage of cell by phases, % G2/M","[14]; SK-LU-1, 0.16 μM",82.17%
same,"Percentage of cell by phases, % S","[14]; SK-LU-1, 0.16 μM",5.78%
same,"Percentage of cell by phases, % G0/G1","[14]; SK-LU-1, 0.32 μM",0.28%
same,"Percentage of cell by phases, % G2/M","[14]; SK-LU-1, 0.32 μM",84.70%
same,"Percentage of cell by phases, % S","[14]; SK-LU-1, 0.32 μM",4.05%
"O=C1OCC2=C1C(c1ccccc1)C1=C(N2)C(=O)c2ccccc2C1=O (stereo not drawn) [5d, 11-(Phenyl)-4,11-dihydrobenzo[g]furo[3,4-b]quinoline-1,5,10(3H)-trione]",IC50,[7],1980 ± 40 nM
same,IC50,[8],< 44 nM
same,IC50,[10],< 44 nM
same,IC50,[11],1540 ± 10 nM
same,IC50,[13],1340 ± 10 nM
"O=C1OCC2=C1C(c1ccccc1O)C1=C(N2)C(=O)c2ccccc2C1=O (stereo not drawn) [5h, 11-(2-Hydroxyphenyl)-4,11-dihydrobenzo[g]furo[3,4-b]quinoline-1,5,10(3H)-trione]",IC50,[1],1610 ± 30 nM
same,IC50,[2],2030 ± 60 nM
same,IC50,[3],570 ± 20 nM
same,IC50,[4],430 ± 10 nM
same,IC50,[5],630 ± 20 nM
"COc1cc(C2C3=C(COC3=O)NC3=C2C(=O)c2ccccc2C3=O)cc(OC)c1OC (stereo not drawn) [5m, 11-(3,4,5-Trimethoxyphenyl)-4,11-dihydrobenzo[g]furo[3,4-b]quinoline-1,5,10(3H)-trione]",IC50,[1],120 ± 30 nM
same,IC50,[2],30 ± 10 nM
same,IC50,[3],20 ± 10 nM
same,IC50,[4],620 ± 20 nM
same,IC50,[5],20 ± 10 nM
"N#Cc1ccc(C2C3=C(COC3=O)NC3=C2C(=O)c2ccccc2C3=O)cc1 (stereo not drawn) [5k, 4-(1,5,10-Trioxo-1,3,4,5,10,11-hexahydrobenzo[g]furo[3,4-b]quinolin-11-yl)benzonitrile]",IC50,[1],> 2500 nM
same,IC50,[2],> 20000 nM
same,IC50,[3],> 2500 nM
same,IC50,[4],2030 ± 50 nM
same,IC50,[5],> 2500 nM
"CC[C@]1(O)C[C@H]2CN(CCc3c([nH]c4ccccc34)[C@@](C(=O)OC)(c3cc4c(cc3OC)N(C=O)[C@H]3[C@@](O)(C(=O)OC)[C@H](OC(C)=O)[C@]5(CC)C=CCN6CC[C@]43[C@@H]65)C2)C1 [Vincristine, reference compound]",% Necrotic cells,"[9]; SK-LU-1, 0.4 μM",4.15%
same,% Late apoptosis cells,"[9]; SK-LU-1, 0.4 μM",3.66%
same,% Early apoptosis cells,"[9]; SK-LU-1, 0.4 μM",15.13%
same,% Total apoptosis cells,"[9]; SK-LU-1, 0.4 μM",18.79%
same,% Necrotic cells,"[9]; SK-LU-1, 4.0 μM",3.62%
same,% Late apoptosis cells,"[9]; SK-LU-1, 4.0 μM",4.71%
same,% Early apoptosis cells,"[9]; SK-LU-1, 4.0 μM",19.93%
same,% Total apoptosis cells,"[9]; SK-LU-1, 4.0 μM",24.64%
same,"Percentage of cell by phases, % G0/G1","[14]; SK-LU-1, 0.4 μM",52.28%
same,"Percentage of cell by phases, % G2/M","[14]; SK-LU-1, 0.4 μM",6.72%
same,"Percentage of cell by phases, % S","[14]; SK-LU-1, 0.4 μM",38.19%
same,"Percentage of cell by phases, % G0/G1","[14]; SK-LU-1, 4.0 μM",0.07%
same,"Percentage of cell by phases, % G2/M","[14]; SK-LU-1, 4.0 μM",82.57%
same,"Percentage of cell by phases, % S","[14]; SK-LU-1, 4.0 μM",13.93%
"COc1ccc(C2C3=C(COC3=O)NC3=C2C(=O)c2ccccc2C3=O)cc1OC (stereo not drawn) [5l, 11-(3,4-Dimethoxyphenyl)-4,11-dihydrobenzo[g]furo[3,4-b]quinoline-1,5,10(3H)-trione]",IC50,[1],2280 ± 70 nM
same,IC50,[2],2230 ± 80 nM
same,IC50,[3],520 ± 20 nM
same,IC50,[4],1100 ± 20 nM
same,IC50,[5],530 ± 20 nM
"Cc1c2ccncc2c(C)c2c1[nH]c1ccccc12 [Ellipticine, reference compound]",IC50,[1],1820 ± 30 nM
same,IC50,[2],6180 ± 110 nM
same,IC50,[3],1150 ± 10 nM
same,% Necrotic cells,"[9]; SK-LU-1, 1.3 μM",3.00%
same,% Late apoptosis cells,"[9]; SK-LU-1, 1.3 μM",25.71%
same,% Early apoptosis cells,"[9]; SK-LU-1, 1.3 μM",28.22%
same,% Total apoptosis cells,"[9]; SK-LU-1, 1.3 μM",53.93%
same,IC50,[4],1600 ± 20 nM
same,IC50,[5],1510 ± 50 nM
same,"Percentage of cell by phases, % G0/G1","[14]; SK-LU-1, 1.3 μM",10.09%
same,"Percentage of cell by phases, % G2/M","[14]; SK-LU-1, 1.3 μM",71.29%
same,"Percentage of cell by phases, % S","[14]; SK-LU-1, 1.3 μM",12.52%
"O=C1OCC2=C1C(c1ccc([N+](=O)[O-])cc1)C1=C(N2)C(=O)c2ccccc2C1=O (stereo not drawn) [5j, 11-(4-Nitrophenyl)-4,11-dihydrobenzo[g]furo[3,4-b]quinoline-1,5,10(3H)-trione]",IC50,[1],> 2500 nM
same,IC50,[2],7170 ± 160 nM
same,IC50,[3],> 2500 nM
same,IC50,[4],1120 ± 40 nM
same,IC50,[5],> 2500 nM
"O=C1OCC2=C1C(c1ccc(Br)cn1)C1=C(N2)C(=O)c2ccccc2C1=O (stereo not drawn) [5o, 11-(5-Bromopyridin-2-yl)-4,11-dihydrobenzo[g]furo[3,4-b]quinoline-1,5,10(3H)-trione]",IC50,[1],> 2500 nM
same,IC50,[2],> 20000 nM
same,IC50,[3],> 2500 nM
same,IC50,[4],> 2500 nM
same,IC50,[5],> 2500 nM
